Screening data from PubChem BioAssay.
This is a sample that favours compounds with a hit; in the whole collection about 3.1% have one here.
Env fusion inh = inhibitors of HIV-1 Env-driven cell-cell fusion, primary screen, HeLa-JRFL effector, CEM21 target cells, luciferase; inhibition, % at 12.3 µM; 360,000 tested, 1.1% active; AID 651610, 2012;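 active = mean replicate inhibition score of at least 50 and every replicate individually at or above 50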
EWS-Fli block = EWS/Fli-driven NR0B1 reporter inhibitors, primary screen, A673 cells, NR0B1 luciferase, luminescence, MLPCN library; viability-normalised; inhibition, % at 12.6 µM; 350,000 tested, 0.67% active;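 active = mean inhibition of at least 50% after viability correction, with every replicate also passing that limit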;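 note: firefly luciferase signal divided by Alamar Blue viability fluorescence both relative to DMSO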
PAX8 inh HTS = inhibitors of PAX8-driven TPO luciferase reporter, primary screen, RMG-I cells, single concentration; SteadyGlo, 24 h; inhibition, % at 12.6 µM; 360,000 tested, 1.2% active; AID 652154, 2013;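 active = mean replicate inhibition at least 60% with every replicate also reaching 60%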;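 note: luciferase light reporting Pax8 driven TPO promoter activity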
PGC1a acetyl inh = inhibitors of PGC1a acetylation signal, primary screen, cell-based, U2OS, AlphaScreen, inhibitor mode | 350,000 tested, 0.17% active | inhibition, % at 15.6 µM | AlphaScreen anti-acetyl-lysine; with virally co-expressed GCN5 acetyltransferase;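 active = every replicate shows inhibition of at least 40%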
FN deposit inh = inhibitors of fibronectin matrix deposition, primary screen, AH1F cells, Alexa488-fibronectin fluorescence, plate reader; AH1F fibroblasts, overnight; inhibition, % at 12.6 µM; 350,000 tested, 0.086% active; AID 743247, 2014;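 active = mean inhibition across replicates of 30% or more, regardless of how many single replicates reach that level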
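Measured by – fluorescence 485/525 nm · System – AH1F fibroblast monolayer, labelled fibronectin deposition · Amount – 10000 cells per well · Buffer or medium – serum-reduced DMEM (2% serum) · Doses – single dose, pinned · Also added – fluorescent fibronectin at 24 nM final · Schedule – 1 h cell attachment, overnight exposure to compound and label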
FGF22 binding = binders of human FGF22 protein, primary screen, FGF22 synaptogenesis inhibitor project, biophysical, thermal shift, single point | recombinant FGF22 thermal shift, SYPRO orange fluorescence; percent of sucrose octasulfate shift, DMSO zero | activity (Tm shift, normalised), % at 9.99 µM | 340,000 tested, 1.5% active;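 active = mean Tm shift, scaled 0 neutral to 100 positive control, at about 1.3% or above, every replicate too, limit read from the data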
Target sequence (Q9HCT0 whole entry, looked up): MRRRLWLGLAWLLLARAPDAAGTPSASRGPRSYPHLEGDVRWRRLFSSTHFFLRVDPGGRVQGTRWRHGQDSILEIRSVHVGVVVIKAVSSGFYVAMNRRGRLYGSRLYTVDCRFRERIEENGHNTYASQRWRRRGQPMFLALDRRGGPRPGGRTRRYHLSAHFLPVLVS
Each line names hits and unclear results; the compound was inactive in the other large screens; [ ] = dose if it differs, or a comment.

COc1ccc(NC(=O)Nc2ccc(OC)cc2)cc1	none (no result: Env fusion inh, EWS-Fli block, PAX8 inh HTS, FN deposit inh, FGF22 binding)
Cc1ccc(S(=O)(=O)Nc2ccc3c(c2)C(=O)N([C@H](C)CO)C[C@H](C)[C@@H](CN(C)C(=O)Nc2ccc(C(F)(F)F)cc2)OCCCC[C@@H](C)O3)cc1	none
CC(=O)C1=C(C)NC(=S)NC1c1ccc(F)cc1 (stereo unspecified)	none (no result: PGC1a acetyl inh)
O=C(NC1CC1)C1=C[C@H](c2csc3ccccc23)C[C@H](OCCCCO)O1	none
Cc1noc(C)c1S(=O)(=O)N(C)C[C@H]1OCCCC[C@@H](C)Oc2ccc(NS(=O)(=O)c3ccc(Cl)cc3)cc2C(=O)N([C@H](C)CO)C[C@@H]1C	none (no result: FN deposit inh)
Cc1onc(-c2ccccc2Cl)c1C(=O)N(Cc1nc(-c2ccccc2)no1)C1CCCCC1	Env fusion inh 87.9 (no result: EWS-Fli block, PAX8 inh HTS, FGF22 binding)
O=C(N/N=C\c1ccccc1OCc1ccccc1)c1ccco1	FGF22 binding 43 (no result: PGC1a acetyl inh)
COc1ccc(NC(=O)Nc2ccc3c(c2)C(=O)N([C@H](C)CO)C[C@H](C)[C@@H](CN(C)S(=O)(=O)c2cn(C)cn2)OCCCC[C@H](C)O3)cc1	FGF22 binding 1.4 (no result: FN deposit inh)
COc1ccc(-c2n(CC(=O)OC3CC(C)CCC3C(C)C)c3ccccc3[n+]2C)cc1 (stereo unspecified)	FGF22 binding 44.0 (no result: PGC1a acetyl inh)
O=S(=O)(c1ccc(OCC2CO2)cc1)c1ccc(OCC2CO2)cc1 (stereo unspecified)	FGF22 binding 43.5 (no result: PGC1a acetyl inh)
Cc1ccc(S(=O)(=O)N(C)C[C@H]2OCCCC[C@H](C)Oc3ccc(NC(=O)c4ccccc4)cc3C(=O)N([C@H](C)CO)C[C@@H]2C)cc1	none
C[C@H](CO)N1C[C@H](C)[C@H](CN(C)Cc2ccc(C(F)(F)F)cc2)OCCCC[C@H](C)Oc2ccc(NC(=O)Cc3ccccc3)cc2C1=O	Env fusion inh 71.6[16.7 µM], PAX8 inh HTS 110.1 (no result: FN deposit inh)
Cc1ccc(S(=O)(=O)Nc2ccc3c(c2)C(=O)N([C@@H](C)CO)C[C@H](C)[C@@H](CN(C)C(=O)Nc2ccc(C(F)(F)F)cc2)OCCCC[C@@H](C)O3)cc1	PAX8 inh HTS 74.7
C[C@@H]1CN([C@H](C)CO)C(=O)c2cc(NC(=O)Cn3cnnn3)ccc2O[C@H]1CN(C)C(=O)Nc1cccc2ccccc12	none (no result: Env fusion inh, PAX8 inh HTS, FN deposit inh)
CCSc1ncc(Cl)c(C(=O)Nc2ccc(S(N)(=O)=O)cc2)n1	PAX8 inh HTS 70.4
CO[C@@H]1CN(C)C(=O)c2cc(NC(=O)C3CC3)ccc2OC[C@H](C)N(Cc2ccncc2)C[C@@H]1C	none (no result: Env fusion inh, PGC1a acetyl inh)
COc1cc(C(=O)NC(=S)Nc2ccc([N+](=O)[O-])cc2C)cc(OC)c1OC	none
CC(C)Oc1ccc(C(=O)Nc2ccc(C(F)(F)F)n(C)c2=O)cc1	FGF22 binding 43.8
C[C@H](CO)N1C[C@H](C)[C@H](CN(C)C(=O)C2CCCCC2)Oc2ncc(-c3ccccc3)cc2C1=O	none (no result: PAX8 inh HTS, FN deposit inh)
C[C@@H]1CCCCO[C@@H](CN(C)S(=O)(=O)c2ccc(F)cc2)[C@H](C)CN([C@@H](C)CO)C(=O)c2cc(NS(=O)(=O)c3ccccc3)ccc2O1	none (no result: FN deposit inh)
S=C(NCC1CCCO1)Nc1ccc(Cl)cc1Cl (stereo unspecified)	FN deposit inh 30.1 (no result: EWS-Fli block, FGF22 binding)
O=C(Cn1ncc(Cl)c(Cl)c1=O)c1ccc(Cl)cc1	PGC1a acetyl inh 85.3 (no result: EWS-Fli block, FN deposit inh, FGF22 binding)
O=C(Cc1ccccc1)N1CC2(C1)[C@H](c1ccccc1)[C@H](CO)N2C(=O)Cc1ccccc1	none (no result: Env fusion inh, PAX8 inh HTS, FN deposit inh)
COc1ccc(-n2c(CNC(=O)COc3ccc(Cl)cc3)n[nH]c2=S)cc1	none
COc1ccc(NC(=O)CC2C(=O)N(c3ccccc3)C(=O)N2CCc2cccs2)cc1 (stereo unspecified)	PAX8 inh HTS 68.1 (no result: Env fusion inh, PGC1a acetyl inh)
O=C(Nc1ccc2sccc2c1)c1cccc(N2C(=O)CCC2=O)c1	FGF22 binding 43.3 (no result: PGC1a acetyl inh, FN deposit inh)
CCC(CO)NCC#Cc1ccccc1 (stereo unspecified)	FGF22 binding 44 (no result: PGC1a acetyl inh)
